The values that follow come from ChEMBL document CHEMBL1649179, “Pharmacokinetics of LB80331 and LB80317 following oral administration of LB80380, a new antiviral agent for chronic hepatitis B (CHB), in healthy adult subjects, CHB patients, and mice” (Antimicrob Agents Chemother, 2009).

The subject of series [1] is Plasma. Kind of series: AUC (0 to infinity) in CD-1 mouse plasma assessed as (1-((2-amino-9H-purin-9-yl)methyl)cyclopropoxy)me at 30 mg/kg, po administered as single dose by LC-MS analysis. The class given is ADME, organism-based. Further details: time infinity, dose 30 mg/kg, route oral. To be noted: in vivo. Summed up: (§1)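 Male CD-1 mice given a single oral dose in 100% PEG 400. Samples extracted with perchloric acid and neutralized with ammonium bicarbonate. One aliquot assayed for the free analyte; the other treated with calf intestinal phosphatase to give the total including di-/triphosphates. Analysis by LC-MS/MS.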

Series [2] deals with Homo sapiens. Kind of series: AUC (0 to infinity) in chronic hepatitis B virus infected patient assessed as (1-((2-amino-9H-purin-9-yl)methyl)cyclopropoxy)me at 240 mg, po administered as single dose by LC-MS analysis. Further details: dose 240 mg, route oral, time infinity. The class given is ADME, organism-based, Plasma. To be noted: in vivo. In a few lines: (§2)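 CHB patients (HBsAg/HBeAg positive), six per dose cohort, given a first oral dose on day 1. Plasma sampled at baseline. Analysis by validated LC-MS/MS after protein precipitation with a stable-isotope internal standard; LLOQ 5 ng/ml for LB80331. Noncompartmental analysis gives Cmax and AUC0-∞.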

The test system of series [3] is Homo sapiens. Description: Oral clearance in chronic hepatitis B virus infected patient assessed as (1-((2-amino-9H-purin-9-yl)methyl)cyclopropoxy)me at 60 mg, po qd for 4 weeks by LC-MS analysis. Format: ADME, organism-based. To be noted: in vivo, 672 h. Summed up:
(§3)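 Oral LB80380 was given once daily for 4 weeks to CHB patients. Plasma LB80331 was quantified by validated LC-MS/MS after protein precipitation, with stable-isotope internal standard, at baseline and steady state (weeks 2–4), 0–24 h postdose. Noncompartmental CL/F was calculated as dose (adjusted for LB80380/LB80331 molecular weights) divided by AUC (AUC0-∞ single dose; AUC0-24 steady state).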

Series [4] deals with Liver. Description: AUC (0 to infinity) in CD-1 mouse liver assessed as di- and triphosphates of (1-((2-amino-9H-purin-9-yl)methyl)cyclopropoxy)me at 30 mg/kg, po administered as single dose by LC-MS analysis. The class given is ADME, organism-based. The arrangement: time infinity, dose 30 mg/kg, route oral. To be noted: in vivo. Summed up:
as §1

In series [5] the test system is Homo sapiens. Kind of series: Cmax in chronic hepatitis B virus infected patient assessed as (1-((2-amino-9H-purin-9-yl)methyl)cyclopropoxy)me at 240 mg, po administered as single dose by LC-MS analysis. The class given is ADME, organism-based. Further details: dose 240 mg, route oral. To be noted: in vivo. Summed up:
as §2

For series [6], the system named is Liver. Description: AUC (0 to 36 hrs) in CD-1 mouse liver assessed as (1-((2-amino-9H-purin-9-yl)methyl)cyclopropoxy)me at 30 mg/kg, po administered as single dose by LC-MS analysis. Further details: time < 36 hr, dose 30 mg/kg, route oral. Conditions: in vivo. The class given is ADME, organism-based. Summed up:
as §1

The subject of series [7] is Homo sapiens. Kind of series: Oral clearance in chronic hepatitis B virus infected patient assessed as (1-((2-amino-9H-purin-9-yl)methyl)cyclopropoxy)me at 240 mg, po administered as single dose by LC-MS analysis. The class given is ADME, organism-based. To be noted: in vivo. Summed up: as §3
For series [8], the system named is Homo sapiens. Description: Half life in chronic hepatitis B virus infected patient assessed as (1-((2-amino-9H-purin-9-yl)methyl)cyclopropoxy)me at 120 mg, po qd for 4 weeks by LC-MS analysis. Format: ADME, organism-based. To be noted: in vivo, 672 h. Summed up: (§4)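 CHB patients given LB80380 orally once daily for 4 weeks. Plasma was sampled on day 1 and at steady state (weeks 2–4), predose and 0.5, 1, 2, 3, 4, 6, 8 and 24 h postdose. LB80331 was measured by validated LC-MS/MS (LLOQ 5 ng/ml). Terminal-phase apparent t1/2 came from noncompartmental analysis and was flagged if extrapolated AUC exceeded 20% of AUC0-24.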

Series [9] relates to Homo sapiens. Kind of series: Cmax in chronic hepatitis B virus infected patient assessed as (1-((2-amino-9H-purin-9-yl)methyl)cyclopropoxy)me at 60 mg, po qd for 4 weeks by LC-MS analysis. Format: ADME, organism-based. Conditions: in vivo, 672 h. Further details: dose 60 mg, route oral. In a few lines: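 CHB patients, oral once daily for 4 weeks. Plasma sampled at steady state (weeks 2–4), predose and at 0.5, 1, 2, 3, 4, 6, 8 and 24 h postdose. LB80331 measured by validated LC-MS/MS (LLOQ 5 ng/ml) after protein precipitation with a stable-isotope internal standard. Cmax by noncompartmental analysis.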

In series [10] the test system is Homo sapiens. Description: Half life in chronic hepatitis B virus infected patient assessed as (1-((2-amino-9H-purin-9-yl)methyl)cyclopropoxy)me at 60 mg, po administered as single dose by LC-MS analysis. Format: ADME, organism-based. Conditions: in vivo. Summed up: as §4
In series [11] the test system is Liver. Description: AUC (0 to 36 hrs) in CD-1 mouse liver assessed as di- and triphosphates of (1-((2-amino-9H-purin-9-yl)methyl)cyclopropoxy)me at 30 mg/kg, po administered as single dose by LC-MS analysis. The class given is ADME, organism-based. Further details: time < 36 hr, dose 30 mg/kg, route oral. To be noted: in vivo. In a few lines:
as §1

Series [12] has as its system Homo sapiens. Description: Half life in chronic hepatitis B virus infected patient assessed as (1-((2-amino-9H-purin-9-yl)methyl)cyclopropoxy)me at 120 mg, po administered as single dose by LC-MS analysis. Format: ADME, organism-based. Conditions: in vivo. Summed up:
as §4

For series [13], the system named is Liver. Description: Half life in CD-1 mouse liver assessed as (1-((2-amino-9H-purin-9-yl)methyl)cyclopropoxy)me at 30 mg/kg, po administered as single dose by LC-MS analysis. Format: ADME, organism-based. The arrangement: dose 30 mg/kg, route oral. Conditions: in vivo. In a few lines:
as §1

The test system of series [14] is Homo sapiens. Kind of series: AUC (0 to infinity) in chronic hepatitis B virus infected patient assessed as (1-((2-amino-9H-purin-9-yl)methyl)cyclopropoxy)me at 60 mg, po administered as single dose by LC-MS analysis. The class given is ADME, organism-based, Plasma. The arrangement: dose 60 mg, time infinity, route oral. Conditions: in vivo. Summed up: as §2
The test system of series [15] is Homo sapiens. Kind of series: Cmax in chronic hepatitis B virus infected patient assessed as (1-((2-amino-9H-purin-9-yl)methyl)cyclopropoxy)me at 30 mg, po administered as single dose by LC-MS analysis. To be noted: in vivo. Format: ADME, organism-based. Further details: dose 30 mg, route oral. Summed up:
as §2

The test system of series [16] is Homo sapiens. Kind of series: Tmax in chronic hepatitis B virus infected patient assessed as (1-((2-amino-9H-purin-9-yl)methyl)cyclopropoxy)me at 30 mg, po administered as single dose by LC-MS analysis. The class given is ADME, organism-based. To be noted: in vivo. In a few lines: (§5)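 Daily oral LB80380 was given to CHB patients over 4 weeks. Blood was drawn on day 1 and at steady state (weeks 2–4), predose and 0.5–24 h postdose. Plasma LB80331 (LLOQ 5 ng/ml) and LB80317 (LLOQ 10 ng/ml) were measured by LC-MS/MS after protein-precipitation extraction. Tmax was taken by noncompartmental analysis.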

Series [17] has as its system Homo sapiens. Kind of series: Oral clearance in chronic hepatitis B virus infected patient assessed as (1-((2-amino-9H-purin-9-yl)methyl)cyclopropoxy)me at 120 mg, po administered as single dose by LC-MS analysis. The class given is ADME, organism-based. To be noted: in vivo. In a few lines:
as §3

For series [18], the system named is Homo sapiens. Description: Oral clearance in chronic hepatitis B virus infected patient assessed as (1-((2-amino-9H-purin-9-yl)methyl)cyclopropoxy)me at 240 mg, po qd for 4 weeks by LC-MS analysis. The class given is ADME, organism-based. To be noted: in vivo, 672 h. Summed up:
as §3

The subject of series [19] is Homo sapiens. Description: AUC (0 to infinity) in chronic hepatitis B virus infected patient assessed as (1-((2-amino-9H-purin-9-yl)methyl)cyclopropoxy)me at 30 mg, po administered as single dose by LC-MS analysis. Format: ADME, organism-based, Plasma. Further details: dose 30 mg, time infinity, route oral. To be noted: in vivo. Summed up:
as §2

For series [20], the system named is Plasma. Kind of series: Cmax in CD-1 mouse plasma assessed as (1-((2-amino-9H-purin-9-yl)methyl)cyclopropoxy)me at 30 mg/kg, po administered as single dose by LC-MS analysis. Format: ADME, organism-based. The arrangement: dose 30 mg/kg, route oral. Conditions: in vivo. Summed up: as §1
The test system of series [21] is Homo sapiens. Kind of series: Tmax in chronic hepatitis B virus infected patient assessed as (1-((2-amino-9H-purin-9-yl)methyl)cyclopropoxy)me at 30 mg, po qd for 4 weeks by LC-MS analysis. Conditions: in vivo, 672 h. Format: ADME, organism-based. In a few lines:
as §5

Series [22] deals with Liver. Kind of series: Half life in CD-1 mouse liver assessed as di- and triphosphates of (1-((2-amino-9H-purin-9-yl)methyl)cyclopropoxy)me at 30 mg/kg, po administered as single dose by LC-MS analysis. Format: ADME, organism-based. The arrangement: dose 30 mg/kg, route oral. Conditions: in vivo. In a few lines: as §1

By AUC is commonly meant the area under the concentration-time curve, a measure of exposure. As usually defined, the CL/F is clearance divided by bioavailability, as obtained after extravascular dosing. By Cmax is commonly meant the maximum level reached in the sampled fluid or tissue. By Tmax is commonly meant the time from dosing to the highest level.

With `Nc1ncc2ncn(CC3(OCP(=O)(O)O)CC3)c2n1` [BESIFOVIR], the AUC is 17 µM·h with Plasma [1]; 6.302 µg·h/mL in the series on Homo sapiens [2]; 64 µM·h in the series on Liver [4]; 102 µM·h in the series on Liver [6]; 64 µM·h with Liver [11]; 2.344 µg·h/mL in the series with Homo sapiens [14]. The AUC with Homo sapiens [19] came to 1.069 µg·h/mL. Moreover, the CL/F with Homo sapiens [3] was determined as 273 mL/min; in the series on Homo sapiens [7], 363 mL/min; with Homo sapiens [17], 273 mL/min; with Homo sapiens [18], 416 mL/min. In addition, the Cmax in the series with Homo sapiens [5] is 1.076 µg/mL; in the series with Homo sapiens [9], 0.362 µg/mL; in the series on Homo sapiens [15], 0.2 µg/mL; with Plasma [20], 6 µM. The t1/2 with Homo sapiens [8] worked out at 3.1 h; in the series with Homo sapiens [10], 3 h; in the series with Homo sapiens [12] it was 3 h; with Liver [13] it was 2.8 h; in the series on Liver [22], 3.2 h. Besides, the results for the Tmax in the series with Homo sapiens [16] and with Homo sapiens [21] were 1.5 h and 2 h, respectively.
